Consider eleven compounds from ChEMBL document CHEMBL4619773, “Chemoreactive-Inspired Discovery of Influenza A Virus Dual Inhibitor to Block Hemagglutinin-Mediated Adsorption and Membrane Fusion” (J Med Chem, 2020).

Molecules are shown by their SMILES. Active and inactive are the calls of the source. The calls are words filed in the database; no cut-off is given here.

Data set [1] deals with Influenza A virus. Description: Antiviral activity against Influenza A virus (A/Puerto Rico/8/1934(H1N1)) infected in MDCK cells assessed as inhibition of virus-induced cytopathic effect incubated for 48 hrs by crystal violet staining based assay. Format: functional, organism-based. The gist of the method: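 MDCK cells were infected at MOI 0.1, the inoculum was removed, and compounds were added in triplicate. After 48 h the cells were fixed in 4% formaldehyde (20 min, RT) and stained with 0.1% crystal violet (30 min). Dye was solubilized in methanol and read at 570 nm.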

A short description of data set [2]: Cytotoxicity in dog MDCK cells assessed as reduction in cell viability incubated for 48 hrs by crystal violet staining based assay. Details: species or system Canis lupus familiaris.
Data set [3] can be described thus: Selectivity index, ratio of CC50 for cytotoxicity in dog MDCK cells assessed as reduction in cell viability incubated for 48 hrs by crystal violet staining based assay to […] in dog MDCK cells assessed as reduction in cell viability incubated for 48 hrs by crystal violet staining based assay.
Data set [4] deals with Hemagglutinin (Influenza A virus (A/Puerto Rico/8/1934(H1N1)), UniProt P03452). As to the kind of experiment: Binding affinity to Influenza A virus (A/Puerto Rico/8/1934(H1N1)) Hemagglutinin at 1.5625 to 50 uM by SPR assay. The essentials: (§1)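 HA protein was immobilized on CM5 chips. Compound (50, […], 12.5, 6.25, 3.125, 1.5625 µM) was injected for 2 min, followed by a 10-min PBST wash and regeneration with 2 mM NaOH for 30 s. Runs were at 25 °C with 2 µl/s flow, using a blank HA-free reference channel. KD was obtained from kinetic fitting.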
Hemagglutinin (Influenza A virus (A/Puerto Rico/8/1934(H1N1)), UniProt P03452), sequence (P03452 whole entry): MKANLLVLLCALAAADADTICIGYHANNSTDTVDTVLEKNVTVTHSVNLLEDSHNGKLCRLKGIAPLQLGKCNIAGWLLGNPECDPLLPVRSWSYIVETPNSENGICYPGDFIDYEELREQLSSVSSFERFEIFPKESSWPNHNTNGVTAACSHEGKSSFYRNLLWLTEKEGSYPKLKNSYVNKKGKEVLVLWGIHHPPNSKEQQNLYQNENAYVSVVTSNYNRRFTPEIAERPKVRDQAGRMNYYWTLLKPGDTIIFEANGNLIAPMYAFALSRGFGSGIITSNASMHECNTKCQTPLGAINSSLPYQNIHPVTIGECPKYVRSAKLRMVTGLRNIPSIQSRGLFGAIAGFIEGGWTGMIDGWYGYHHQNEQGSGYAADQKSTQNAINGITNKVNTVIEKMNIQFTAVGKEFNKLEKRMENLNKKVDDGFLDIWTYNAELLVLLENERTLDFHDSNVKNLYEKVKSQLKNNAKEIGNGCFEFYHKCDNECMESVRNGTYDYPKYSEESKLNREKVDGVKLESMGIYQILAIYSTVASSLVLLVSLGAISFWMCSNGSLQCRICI
Background: In SPR one partner is held on a chip, and binding of the other changes the refractive index at the surface.

The test system of data set [5] is Influenza A virus (A/Aichi/2/1968(H3N2)). As to the kind of experiment: Binding affinity to Influenza A virus (A/Aichi/2/1968(H3N2)) Hemagglutinin at 1.5625 to 50 uM by SPR assay. The essentials:
as §1

Data set [6] deals with Influenza A virus. Description: Antiviral activity against Influenza A virus (A/Puerto Rico/8/1934(H1N1)) infected in Kunming mouse assessed as decrease in lung TNFalpha level at 10 mg/kg/day, po starting 4 hrs after viral challenge and continued for 4 days by ELISA. Format: functional, organism-based. The gist of the method: (§2)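 Four-week-old female Kunming mice received PR8 intranasally (500 PFU/mouse in 40 µL PBS) and were then dosed once daily orally or intranasally. Lungs were collected on day 4, and TNF-α and IL-6 in lung tissue were measured by ELISA.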
A general note: In an ELISA, binding on a coated surface is turned into a signal by an enzyme label.

Data set [7] relates to Influenza A virus. Description: Antiviral activity against Influenza A virus (A/Puerto Rico/8/1934(H1N1)) infected in Kunming mouse assessed as mouse survival at 10 mg/kg/day, po starting 4 hrs after viral challenge and continued for 7 days by plaque assay. Format: functional. The essentials:
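Groups of 10 female Kunming mice were infected intranasally with PR8 (1000 PFU/mouse) on day 0 and dosed once daily for seven days. Weight and clinical signs were recorded daily. Mice losing more than 25% of pre-infection weight were scored dead and euthanized; survivors were killed on day 14.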

The test system of data set [8] is Influenza A virus. As to the kind of experiment: Antiviral activity against Influenza A virus (A/Puerto Rico/8/1934(H1N1)) infected in Kunming mouse assessed as decrease in lung IL6 level at 10 mg/kg/day, po starting 4 hrs after viral challenge and continued for 4 days by ELISA. Format: functional, organism-based. The gist of the method: as §2

Regarding `CC(=O)c1cc(C)c(O)c(Cc2[nH]c3cccc(Br)c3c2Cc2c(O)c(C)cc(C(C)=O)c2O)c1O`, the half-maximal inhibitory concentration (IC50) in the data set on Influenza A virus [1] is greater than 100 µM.

As to `CC(=O)c1cc(C)c(O)c(Cc2[nH]c3ccc(C)cc3c2Cc2c(O)c(C)cc(C(C)=O)c2O)c1O`, in the data set on Influenza A virus [1], the IC50 turned out to be 39.8 µM. The CC50 at 48 h in data set [2] came out at 681 µM. Besides, the “Ratio CC50/IC50” value in data set [3] is 17.1.

As to `CC(=O)c1cc(C)c(O)c(CNc2cc(C(F)(F)F)cc(C(F)(F)F)c2)c1O`, in the data set with Influenza A virus [1], the IC50 is greater than 100 µM.

For the compound `CC(=O)c1cc(C)c(O)c(Cc2cn(Cc3c(O)c(C)cc(C(C)=O)c3O)c3cccc(Br)c23)c1O`, the IC50 with Influenza A virus [1] is greater than 100 µM.

In the case of `CC(=O)c1cc(C)c(O)c(Cc2c(Cc3c(O)c(C)cc(C(C)=O)c3O)n(Cc3c(O)c(C)cc(C(C)=O)c3O)c3cccc(Br)c23)c1O`, in the data set with Influenza A virus [1], the IC50 is greater than 100 µM.

In the case of `CC(=O)c1cc(C)c(O)c(Cc2c[nH]c3ccccc23)c1O`, the Kd entry in data set [4] is recorded as “Not Active”.

As for `CC(=O)NC1[C@H]([C@H](O)[C@H](O)CO)O[C@@](O[C@H]2[C@@H](O)[C@@H](CO)O[C@@H](O[C@@H]([C@H](O)[C@@H](O)C=O)[C@H](O)CO)[C@@H]2O)(C(=O)O)C[C@@H]1O` (stereo not given in full), the outcome in data set [5] was Active. The dissociation constant (Kd) in data set [4] (read-out: Kd) was found to be 4.5 µM.

As for `CCOC(=O)C1=C[C@@H](OC(CC)CC)[C@H](NC(C)=O)[C@@H](N)C1` [OSELTAMIVIR], the result with Influenza A virus [6] and in the data set with Influenza A virus [8] was Active. In the data set on Influenza A virus [7], the survival at 10 mg/kg/day came to 100%.

Consider `NC(=O)c1ncn([C@@H]2O[C@H](CO)[C@@H](O)[C@H]2O)n1` [RIBAVIRIN], for which the half-maximal inhibitory concentration (IC50) in the data set on Influenza A virus [1] came to 98.3 µM. Also, the “Ratio CC50/IC50” value in data set [3] is on record as 20.8.

Regarding `CC(=O)c1cc(C)c(O)c(Cc2c(Cc3c(O)c(C)cc(C(C)=O)c3O)n(Cc3c(O)c(C)cc(C(C)=O)c3O)c3ccccc23)c1O`, the IC50 with Influenza A virus [1] is greater than 100 µM.

On to `CCOC(=O)c1c(CSc2ccccc2)n(C)c2cc(Br)c(O)c(CN(C)C)c12` [UMIFENOVIR], for which the IC50 with Influenza A virus [1] was 32.5 µM. Besides, in data set [5], the outcome was Active. In data set [4] (read-out: Kd), the Kd worked out at 11.1 µM. The “Ratio CC50/IC50” value in data set [3] turned out to be 10.4.

Broadly, the IC50 is the midpoint of a concentration-inhibition curve. Usually CC50 stands for the concentration giving 50% cytotoxicity. Usually Kd stands for the free concentration of one partner at which half of the binding sites on the other are occupied at equilibrium, for simple one-to-one binding.
